OXTR potentiator: human OXTR potentiation. activation, % at 3 µM. 320,000 tested, 0.061% active. P30559. CHO-OTR cells, Fluo-8 calcium fluorescence, potentiator mode; 0% = oxytocin EC15, 100% = EC100;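 active = activation above that plate's cutoff, the mean activation of tested compounds plus 3 SD, cut at about 6.6% in these data, passing the limit was not always enough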;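 also: 100% uses oxytocin at 75 nM as the full agonist control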
Target sequence (P30559 whole entry, looked up): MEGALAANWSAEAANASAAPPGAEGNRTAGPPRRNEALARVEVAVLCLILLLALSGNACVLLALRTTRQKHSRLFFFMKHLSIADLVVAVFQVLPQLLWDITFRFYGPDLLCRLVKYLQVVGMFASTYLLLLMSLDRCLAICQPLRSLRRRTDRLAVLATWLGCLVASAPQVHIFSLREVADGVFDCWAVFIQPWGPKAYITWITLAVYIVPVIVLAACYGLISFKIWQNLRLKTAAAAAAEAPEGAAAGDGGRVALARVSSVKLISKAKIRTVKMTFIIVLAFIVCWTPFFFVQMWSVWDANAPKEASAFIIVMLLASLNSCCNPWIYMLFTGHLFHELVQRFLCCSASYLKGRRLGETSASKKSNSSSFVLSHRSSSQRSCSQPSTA
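Dosing: Single dose, 3.0 µM nominal final compound concentration | Material: Human OTR in CHO cells | Technique: Kinetic Fluo-8 calcium fluorescence | Benchmarks: EC15 oxytocin alone as 0%, 75 nM oxytocin as 100% | Probe or stimulus: Oxytocin at about EC15, sub-maximal agonist stimulus | Incubation: Compound 6 min at room temperature before oxytocin, 100 s read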
V1R ag counter: V1a receptor agonism, counter-screen for OXTR agonists | P37288 | CHO-V1R cells, Fluo-8 calcium fluorescence, agonist mode; 0% DMSO, 100% 3 nM vasopressin | activation, % at 3 µM | 320,000 tested, 0.25% active | AID 2797;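 active = activation above the mean activation of all tested compounds plus 3 SD, per screening run, cut at about 20% in these data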;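 also: signal is peak over basal fluorescence ratio across a 100 second FLIPR read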
TAAR1 antag: antagonists of human TAAR1; inhibition, % at 3 µM; CHO RD-HGA16 TAAR1, Fluo-8 calcium fluorescence, antagonist; Q96RJ0; 360,000 tested, 1.5% active;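 active = inhibition above a per-plate cutoff, the mean inhibition of test compounds on that plate plus 3 SD, cut at about 49% in these data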;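 also: 0% = DMSO plus EC80 beta-PEA response and 100% = DMSO alone without agonist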
Target sequence (Q96RJ0 whole entry, looked up): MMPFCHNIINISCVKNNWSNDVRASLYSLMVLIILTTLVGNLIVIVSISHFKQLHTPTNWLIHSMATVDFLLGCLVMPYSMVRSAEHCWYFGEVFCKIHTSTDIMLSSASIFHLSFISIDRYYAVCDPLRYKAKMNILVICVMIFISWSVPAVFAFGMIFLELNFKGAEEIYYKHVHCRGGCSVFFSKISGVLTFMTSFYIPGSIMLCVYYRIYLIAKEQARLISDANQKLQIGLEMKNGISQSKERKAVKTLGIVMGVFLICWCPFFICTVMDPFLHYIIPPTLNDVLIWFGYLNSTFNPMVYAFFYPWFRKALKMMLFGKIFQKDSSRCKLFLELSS
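Test system: RD-HGA16 CHO cells with stable hTAAR1 and Gα16 / Probe or stimulus: EC80 β-phenethylamine stimulus / Times: seeding 17-24 h prior, 75-min 37 °C, 30-min RT dye loading / Detection: Fluo-8 calcium-sensitive fluorescence / Read-out basis: % inhibition scaled between DMSO and EC80 PEA controls / Repeats: singlicate, one well per test compound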
TAAR1 ag: human TAAR1 agonism | Q96RJ0 | CHO RD-HGA16 TAAR1, Fluo-8 calcium fluorescence; vehicle wells 0%, saturating PEA agonist 100% | activation, % at 3 µM | 360,000 tested, 0.99% active;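 active = activation above the mean activation of all test compounds in the run plus 3 SD, cut at about 38% in these data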
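System: CHO-derived RD-HGA16 cells with stable Gα16 and human TAAR1 / Times: 17-24 h plating, Fluo-8 75 min 37 °C, 30 min RT / Technique: calcium-sensitive Fluo-8 signal, excitation 470-495, emission 515-575 nm / Measure: % activation relative to PEA EC100 response / Benchmarks: DMSO and PEA EC100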
OXTR ag: agonists of human oxytocin receptor | P30559 | CHO-OTR cells, Fluo-8 calcium fluorescence; normalized: DMSO 0%, oxytocin 100% | activation, % at 3 µM | 320,000 tested, 0.32% active | AID 2435;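 active = activation above the mean of all tested compounds plus 3 SD, cutoff set per screening run, cut at about 20% in these data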;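 also: peak over basal fluorescence ratio from a 100 s FLIPR kinetic read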
TAAR1 ag conf: human TAAR1 agonism, confirmed; shares compounds with TAAR1 ag; CHO RD-HGA16 TAAR1, Fluo-8 calcium fluorescence; scaled: DMSO 0%, maximal phenethylamine 100%; activation, % at 3 µM; 2,400 tested, 82% active; AID 651783;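 active = activation above a cutoff set at the run's mean compound activation plus 3 SD, cut at about 39% in these data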
Ga16 ag counter: nonselective agonist in parental cells, TAAR1 agonist counter-screen; 2,400 tested, 50% active; CHO-Ga16 parental, Fluo-8 calcium fluorescence; normalized to maximal ATP response, DMSO zero; activation, % at 3 µM; shares compounds with TAAR1 ag; AID 651787;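 active = activation above the run cutoff, the mean activation over all tested wells plus 3 SD, cut at about 12% in these data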;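 also: 0% = DMSO wells and 100% = maximal ATP response on the peak over basal ratio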
TAAR1 desensitize: human TAAR1 agonist that also desensitizes the receptor; shares compounds with TAAR1 ag; CHO RD-HGA16 hTAAR1, Fluo-8 calcium, beta-PEA response inhibition; inhibition, % at 3 µM; 2,400 tested, 46% active;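 active = inhibition above the run cutoff, the mean inhibition of all test compounds plus 3 SD, cut at about 49% in these data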;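 also: beta-PEA stimulus applied at its EC80; loss of beta-PEA calcium signal after compound pretreatment read as receptor desensitization; 0% = DMSO with beta-PEA at EC80 and 100% = DMSO alone without agonist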
Ga16 antag count: nonselective Ga16 antagonist in TAAR1 agonist counter-screen; inhibition, % at 3 µM; CHO-Ga16 ATP-induced calcium, Fluo-8 fluorescence; shares compounds with TAAR1 ag; 2,400 tested, 39% active;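 active = inhibition above the plate's mean compound inhibition plus 3 SD, computed per plate, cut at about 22% in these data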;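 also: 0% = EC80 ATP with DMSO and 100% = DMSO wells without ATP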
* marks the source's active call; other numbers are inactive results; nt = no result given. A selection: hits, their analogues and other compounds. The true share with any hit is near 2.3%.

SMILES	OXTR potentiator	V1R ag counter	TAAR1 antag	TAAR1 ag	OXTR ag	TAAR1 ag conf	Ga16 ag counter	TAAR1 desensitize	Ga16 antag count
COc1ccc(C)c2sc(NNC(=O)COc3ccccc3)nc12	-10	1	nt	nt	1	nt	nt	nt	nt
Cc1ccccc1C(=O)NNC(=S)NC(=O)c1cccs1	-9	65*	65*	128*	36*	67*	69*	29	30*
COc1ccc(-c2csc(NC(=O)c3cc(C)on3)c2C#N)cc1OC	-7	6	29	46*	7	14	7	13	17
Cc1ccc(SCC(=O)Nc2ccc(N3CCN(C)CC3)c(F)c2)c(C)c1	-3	2	52*	60*	7	80*	2	75*	7
Cc1ccc(N2CN(CCC3=CCCCC3)CNC2=S)cc1	-3	-1	-2	49*	-1	56*	2	10	9
COc1ccc(C(=O)NCCS(=O)(=O)NCCc2ccccc2)cc1	-8	0	16	48*	-1	72*	2	33	6
Cc1cn([C@H]2C[C@H](O)[C@@H](/C=C/C(=O)NCCc3ccc(S(N)(=O)=O)cc3)O2)c(=O)[nH]c1=O	nt	nt	-6	4	nt	nt	nt	nt	nt
CC(=NCCc1ccccc1)C1=C(O)CSC1=O	-11	0	75*	93*	-1	84*	0	56*	6
CCCCC(=O)NC(=S)NNC(=O)CCc1ccccc1	-1	0	19	64*	1	82*	62*	40	35*
O=C(Nc1n[nH]c(=S)s1)c1ccc2ccccc2c1	-7	1	20	57*	6	42*	20*	2	5
CCCNC(=O)c1ccc(SC)cc1OC	-13	-2	7	3	-2	nt	nt	nt	nt
COc1cccc(-c2nc(CS(=O)(=O)CC(=O)NCCc3ccccc3)c(C)o2)c1	-4	4	29	71*	2	94*	21*	67*	12
CN(CCc1ccccc1)C(=O)CC1C(=O)NCCN1Cc1ccccn1 (centres undefined)	nt	nt	42	63*	nt	71*	3	60*	8
COc1ccc(OCCOC(=O)CNC(=O)c2cccc(C)c2)cc1	2	0	-9	0	0	nt	nt	nt	nt
O=S(=O)(c1ccc(NC(=S)NCCc2ccccc2)cc1)N1CCOCC1	-11	11	15	74*	8	86*	13*	65*	26*
Cc1cccc(NC(=O)CN2CCN(C(=O)c3ccc(OCc4cn5ccccc5n4)cc3)CC2)c1C	-3	5	4	5	6	nt	nt	nt	nt
CCOc1ccc(Br)cc1CC(=O)O	-8	0	-1	5	-1	nt	nt	nt	nt
CC(Oc1ccc(Br)cc1)C(=O)Nc1ccc(S(=O)(=O)N(C)C2CCN(C)CC2)cc1 (centres undefined)	-22	47*	99*	140*	64*	140*	100*	102*	82*
CCOc1cccc(C(=O)Nc2cccc(-c3nnc(-c4ccccc4)o3)c2)c1	-3	1	21	10	0	nt	nt	nt	nt
COc1cccc(CN(C)CC(=O)Nc2ccccc2C(=O)NC2CC2)c1	-2	0	2	5	-2	nt	nt	nt	nt
CCC(C)(C)NC(=O)C(c1ccc(F)cc1)N(Cc1ccco1)C(=O)c1snc(C(N)=O)c1N (centres undefined)	-12	2	2	2	-3	nt	nt	nt	nt
O=c1c2cnn(-c3ccc(F)cc3)c2ncn1Cc1ccccc1	-4	2	50*	43*	2	4	4	6	12
C=CCN=C1NC(c2ccc(Cl)cc2)C(C(=O)OC)=C(C)N1Cc1cccc(C(F)(F)F)c1 (centres undefined)	nt	nt	75*	65*	nt	76*	47*	89*	72*
CCn1nnnc1SCC(=O)Nc1ccc(OC)cc1	-12	0	18	5	0	nt	nt	nt	nt
COC(=O)C1=C[C@@H](C(=O)OC)C2C3=C(C(=O)C24CCCCC4)[C@H](C)n2c(=O)n(C)c(=O)n2[C@@H]3C1 (some centres undefined)	0	0	-3	9	1	nt	nt	nt	nt
SMILES	OXTR potentiator	V1R ag counter	TAAR1 antag	TAAR1 ag	OXTR ag	TAAR1 ag conf	Ga16 ag counter	TAAR1 desensitize	Ga16 antag count
Cc1cc(C)cc(NC(=S)N2CCC(N(C)CC3CCCO3)CC2)c1 (centres undefined)	0	0	-8	5	0	nt	nt	nt	nt
Cc1nn(Cc2ccccc2Cl)c(C)c1NC(=O)c1cc(-c2ccc(F)cc2)on1	-6	3	63*	55*	1	21	8	53*	26*
COc1ccccc1CCNC(=O)C(=O)NCC1OCCN1S(=O)(=O)c1ccc([N+](=O)[O-])cc1 (centres undefined)	-6	3	-21	46*	0	73*	3	13	6
CC1CC(C)CN(C(=O)c2ccc(S(=O)(=O)N3CC(C)CC(C)C3)cc2)C1 (centres undefined)	-6	-1	-2	-6	-2	nt	nt	nt	nt
O=C(NCCc1ccc(Cl)cc1)c1ccc(CNc2c(N3CCOCC3)c(=O)c2=O)cc1	-8	0	-22	-1	0	nt	nt	nt	nt
Cc1ccc(C2=NS(=O)(=O)N(C)C(C(=O)NCc3cccs3)=C2)cc1	-4	3	27	9	2	nt	nt	nt	nt
Cc1ccc(S(=O)(=O)N2C3CCCCC3O[C@H]2CC(=O)OCc2ccccc2)cc1 (some centres undefined)	nt	nt	-17	1	nt	nt	nt	nt	nt
O=C(Cc1cccs1)N1CCN(S(=O)(=O)c2ccc(F)c(F)c2)CC1	-6	1	-7	1	6	nt	nt	nt	nt
Cc1cccc(/C=N\Nc2cn[nH]c(=O)c2Cl)c1	1	-2	70*	53*	-2	88*	-2	72*	0
S=C(NCCCc1cnc[nH]1)NCCCN(Cc1ccccc1)c1ccc(Br)cn1	nt	nt	30	22	nt	nt	nt	nt	nt
Oc1ccccc1-c1cc(C(F)(F)C(F)F)[nH]n1	-12	5	22	13	14	nt	nt	nt	nt
O=C(CSc1nnc(-c2ccccc2)o1)c1nnc(-c2ccccc2)o1	-7	0	9	6	0	nt	nt	nt	nt

Screening results (PubChem)
